The values below come from ChEMBL document CHEMBL4049400, “Aldehyde Oxidase Mediated Metabolism in Drug-like Molecules: A Combined Computational and Experimental Study” (J Med Chem, 2017).

Structures are written as SMILES.

In series [1] the target is T1, Aldehyde oxidase (Homo sapiens, UniProt Q06278).
T1 sequence (Q06278 whole entry): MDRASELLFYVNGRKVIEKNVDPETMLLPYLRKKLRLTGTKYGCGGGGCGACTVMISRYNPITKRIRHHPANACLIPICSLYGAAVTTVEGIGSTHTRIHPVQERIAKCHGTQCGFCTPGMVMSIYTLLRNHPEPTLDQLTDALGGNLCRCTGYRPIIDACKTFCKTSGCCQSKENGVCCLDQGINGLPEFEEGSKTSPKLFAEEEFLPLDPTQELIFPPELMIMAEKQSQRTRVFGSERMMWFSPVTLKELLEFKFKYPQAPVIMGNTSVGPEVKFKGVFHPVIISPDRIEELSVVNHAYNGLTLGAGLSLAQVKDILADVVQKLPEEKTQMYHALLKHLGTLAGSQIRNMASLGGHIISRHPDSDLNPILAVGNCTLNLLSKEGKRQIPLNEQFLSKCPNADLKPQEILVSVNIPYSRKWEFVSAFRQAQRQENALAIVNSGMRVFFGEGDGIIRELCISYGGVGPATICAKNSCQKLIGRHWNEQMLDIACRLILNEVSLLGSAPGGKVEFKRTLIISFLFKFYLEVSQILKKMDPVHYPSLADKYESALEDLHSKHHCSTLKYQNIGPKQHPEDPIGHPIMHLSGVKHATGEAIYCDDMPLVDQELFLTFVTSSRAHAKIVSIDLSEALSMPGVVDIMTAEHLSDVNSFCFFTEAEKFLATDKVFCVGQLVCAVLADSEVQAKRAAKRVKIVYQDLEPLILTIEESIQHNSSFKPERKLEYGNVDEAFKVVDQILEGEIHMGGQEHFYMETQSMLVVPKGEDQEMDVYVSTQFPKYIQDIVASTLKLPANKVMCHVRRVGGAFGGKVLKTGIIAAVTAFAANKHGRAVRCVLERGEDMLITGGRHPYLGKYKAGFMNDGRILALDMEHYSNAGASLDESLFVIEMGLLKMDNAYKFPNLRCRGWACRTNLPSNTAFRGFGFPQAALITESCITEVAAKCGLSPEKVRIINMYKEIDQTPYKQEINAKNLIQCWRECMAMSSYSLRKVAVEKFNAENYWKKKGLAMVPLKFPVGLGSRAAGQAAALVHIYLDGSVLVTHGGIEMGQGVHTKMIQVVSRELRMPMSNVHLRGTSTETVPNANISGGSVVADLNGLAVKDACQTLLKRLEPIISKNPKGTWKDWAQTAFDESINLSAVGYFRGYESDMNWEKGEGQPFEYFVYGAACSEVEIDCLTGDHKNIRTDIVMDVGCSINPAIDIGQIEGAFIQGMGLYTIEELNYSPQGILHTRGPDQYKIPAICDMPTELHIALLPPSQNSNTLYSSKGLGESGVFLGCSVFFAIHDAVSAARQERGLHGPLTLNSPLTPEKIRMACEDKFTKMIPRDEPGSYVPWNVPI
Kind of series: Drug metabolism in human liver cytosol assessed as AOX-mediated oxidative metabolite formation by measuring decrease in the liquid chromatography-mass spectrometry peak at 10 uM after 30 min by UPLC/Q-TOF MS analysis. The note with it: 0.5 h. Format: ADME. The essentials: (§1)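 Pooled human liver cytosol, 0.5 mg/mL protein, in 100 mM potassium phosphate pH 7.4; 3 min preincubation at 37 °C, then 10 μM substrate (final; DMSO 0.1% v/v). Quenched after 30 min with equal volume ice-cold acetonitrile, centrifuged, supernatant run by UPLC/Q-TOF MS in positive ion mode. Controls without substrate or with inactivated enzyme; duplicate incubations.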

Series [2] addresses T1, Aldehyde oxidase. Kind of series: Drug metabolism in human liver cytosol assessed as as AOX-mediated quinolone group metabolism at 10 uM after 30 mins by UPLC/Q-TOF MS analysis. The note with it: 0.5 h. Format: ADME. The essentials:
as §1

For series [3], the target named is T1, Aldehyde oxidase. Kind of series: Drug metabolism in human liver cytosol assessed as AOX-mediated 2-fluoro-N-methyl-4-(3-oxo-7-(quinolin-7-ylmethyl)-3,4-dihydroimidazo[1,2-b][1,2,4]triazin-2-yl)benzamide metabolite formation by measuring LC-MS peak area of the metabolite at 10 uM after 30 min by UPLC/Q-TOF MS analysis. Format: ADME. The settings on record: 0.5 h. In outline: as §1

Series [4] concerns the target T1, Aldehyde oxidase. As to the kind of experiment: Drug level in human liver cytosol treated with capmatinib assessed as AOX-mediated metabolite formation at 10 uM after 30 min by UPLC/Q-TOF MS analysis. Format: ADME. The note with it: 0.5 h. In outline:
as §1

In series [5] the target is T1, Aldehyde oxidase. As to the kind of experiment: Drug metabolism in human liver cytosol assessed as AOX-mediated 2-fluoro-N-methyl-4-(3-oxo-7-(quinolin-7-ylmethyl)-3,4-dihydroimidazo[1,2-b][1,2,4]triazin-2-yl)benzamide metabolite formation by measuring LC-MS peak area of the metabolite at 10 uM after 30 mins in presence of menadione by UPLC/Q-TOF MS analysis. Format: ADME. The settings on record: 0.5 h. The essentials: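 Human liver cytosol (0.5 mg/mL protein) in 100 mM phosphate buffer preincubated 10 min at 37 °C with 100 μM menadione (DMSO 0.2% v/v final), then 10 μM substrate (final) added. Stopped at 30 min with equal volume ice-cold acetonitrile; metabolites detected by UPLC/Q-TOF MS. Inhibitor-free controls run alongside; duplicate incubations.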

Series [6] is described as follows: Retention time of the compound by UPLC/Q-TOF MS analysis. The essentials:
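HSS T3 column (1.8 μm, 100 × 2.1 mm) at 45 °C, 0.4 mL/min. Mobile phase: 5 mM ammonium acetate with 0.1% formic acid (A) and acetonitrile (B). Gradient 10% B for 1 min, to 65% B over 6 min, to 99% B over 0.5 min, held 1.5 min, back to 10% B. Positive-ion Q-TOF detection, m/z 80–1000.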

For `Cn1cc(-c2ccc3ncc(Cc4ccc5ncccc5c4)n3n2)cn1`, the Drug metabolism entry on Aldehyde oxidase [1] was “Metabolite_Detected”. Regarding `OCCn1cc(-c2cnc3nnn(Cc4ccc5ncccc5c4)c3n2)cn1` [PF-04217903], the Drug metabolism entry at Aldehyde oxidase [2] and at Aldehyde oxidase [1] was “Metabolite_Detected” throughout. For the compound `CNC(=O)c1ccc(-c2cnc3ncc(Cc4ccc5ncccc5c4)n3n2)cc1F` [CAPMATINIB], at Aldehyde oxidase [1], the Drug metabolism result is given as “Metabolite_Detected”. For `Cn1cc(-c2ccc3nnc(C(F)(F)c4ccc5ncccc5c4)n3n2)cn1` [JNJ-38877605], the Drug metabolism entry on Aldehyde oxidase [2] is “Metabolite_Detected”. On the same count and under the same terms, to `Cn1cc(-c2ccc3nnc(Sc4ccc5ncccc5c4)n3n2)cn1` [SGX-523] belongs “Metabolite_Detected”. As to `CNC(=O)c1ccc(-c2nn3c(Cc4ccc5ncccc5c4)cnc3[nH]c2=O)cc1F`, the results for the Drug metabolism at Aldehyde oxidase [3], at Aldehyde oxidase [4] and at Aldehyde oxidase [5] were 136000, “Metabolite_Detected” and 3220, respectively. The compound further displayed a Retention time in series [6] of 3.63 min.
